Data: ChEMBL document CHEMBL1139013, “Synthesis and biological evaluation of novel 9-substituted-8-hydroxyadenine derivatives as potent interferon inducers” (J Med Chem, 2006)
Values belong to the molecule of their own block, whether it stands above or below them.

Columns and labels:
[1] = tested on: Splenocyte; experiment: Induction of IFN in C3H/HeJ mouse splenocytes at 100 nM; type: functional
Summary of the method: (§1)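 Mouse splenocytes are suspended at 2 × 10⁶ cells/mL in MEM with 5% fetal calf serum, penicillin and streptomycin. They are mixed 1:1 with compound (DMSO stock diluted 500-fold in medium) and cultured 18 h at 37 °C in 5% CO₂. Supernatants are filter-sterilized and stored at -80 °C. IFN (IU/mL) is measured by L929/vesicular stomatitis virus bioassay.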

[2] = tested on: Splenocyte; experiment: Induction of IFN in C3H/HeJ mouse splenocytes at 3 nM; type: functional; summary of the method: as §1
[3] = tested on: Mus musculus; experiment: Induction of IFN in BALB/c mice at 0.1 mg/kg, po; type: functional
[4] = tested on: Splenocyte; experiment: Induction of IFN in C3H/HeJ mouse splenocytes at 10 nM; type: functional; summary of the method: as §1
[5] = tested on: Splenocyte; experiment: Induction of IFN in C3H/HeJ mouse splenocytes at 1 nM; type: functional; summary of the method: as §1
[6] = tested on: Splenocyte; experiment: Induction of IFN in C3H/HeJ mouse splenocytes at 30 nM; type: functional; summary of the method: as §1
[7] = tested on: Mus musculus; experiment: Induction of IFN in BALB/c mice at 0.3 mg/kg, po; type: functional
[8] = Cmax in ferret at 3 mg/kg, po; type: ADME, organism-based, Mustela putorius furo; set-up: dose 3 mg/kg, route oral; settings: in vivo
Summary of the method: (§2)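 Male ferrets, 4 months old, dosed orally with compound suspended in 0.5% sodium carboxymethyl cellulose. Blood (0.5 mL) drawn from jugular vein; serum separated at 1630g, 10 min, 4 °C, stored at -20 °C. Compound concentration measured by HPLC; maximum concentration reported in ng/mL.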

[9] = tested on: Mustela putorius furo; experiment: Emetic activities in ferret at 0.3 mg/kg, po; type: organism-based; set-up: dose 0.3 mg/kg, route oral; settings: in vivo
Summary of the method: (§3)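 Oral dosing of male ferrets (4 months old) with compound in 0.5% sodium carboxymethyl cellulose vehicle; doses 0.3-30 mg/kg, 5 animals per group. Animals housed singly, video-recorded continuously for 6 h. Tapes scored afterwards for presence or absence of vomiting; reported as number vomiting per group.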

[10] = tested on: Mustela putorius furo; experiment: Emetic activities in ferret at 3 mg/kg, po; type: organism-based; set-up: dose 3 mg/kg, route oral; settings: in vivo; summary of the method: as §3
[11] = tested on: Cynomolgus monkey; experiment: Induction of IFN in cynomolgus monkey at 0.1 mg/kg, po; type: functional, Macaca fascicularis
[12] = tested on: Cynomolgus monkey; experiment: Induction of IFN in cynomolgus monkey at 1 mg/kg, po; type: functional, Macaca fascicularis
[13] = Cmax in ferret at 30 mg/kg, po; type: ADME, organism-based, Mustela putorius furo; set-up: dose 30 mg/kg, route oral; settings: in vivo; summary of the method: as §2
[14] = tested on: Cynomolgus monkey; experiment: Induction of IFN in cynomolgus monkey at 0.3 mg/kg, po; type: functional, Macaca fascicularis
[15] = tested on: Mustela putorius furo; experiment: Emetic activities in ferret at 30 mg/kg, po; type: organism-based; set-up: dose 30 mg/kg, route oral; settings: in vivo; summary of the method: as §3

Structure (SMILES): CCCCNc1nc(N)c2nc(O)n(Cc3cccnc3)c2n1
- Activity [1]: 8.1 IU/ml
- Activity [2]: 1.6 IU/ml
- Activity [3]: 76 IU/ml
- Activity [4]: 32.5 IU/ml
- Activity [5]: <0.5 IU/ml
- Activity [6]: 16.6 IU/ml
- Activity [7]: 327 IU/ml

Structure (SMILES): CCCCNc1nc(N)c2nc(O)n(Cc3ccc(C)nc3)c2n1
- Activity [1]: 1.4 IU/ml
- Cmax [8]: 20.8 ng/mL
- Activity [2]: 4.4 IU/ml
- Activity [9]: Not Active
- Activity [3]: 393 IU/ml
- Activity [10]: Not Active
- Activity [11]: 121 IU/ml
- Activity [12]: 34810 IU/ml
- Cmax [13]: 1020 ng/mL
- Activity [4]: 7.8 IU/ml
- Activity [5]: <0.5 IU/ml
- Activity [6]: 3.7 IU/ml
- Activity [14]: 591 IU/ml
- Activity [15]: Not Active
- Activity [7]: 1891 IU/ml

Structure (SMILES): CCCCNc1nc(N)c2nc(O)n(Cc3cncc(C)c3)c2n1
- Activity [1]: 4.6 IU/ml
- Activity [2]: 1.9 IU/ml
- Activity [4]: 2.4 IU/ml
- Activity [5]: <0.5 IU/ml
- Activity [6]: 2.1 IU/ml

- Cmax [8]: 109 ng/mL
- Cmax [13]: 1200 ng/mL
Structure (SMILES): CCCCNc1nc(N)c2nc(O)n(Cc3ccc(OC)nc3)c2n1
- Activity [1]: 1 IU/ml
- Activity [2]: 8.2 IU/ml
- Activity [9]: Not Active
- Activity [3]: 375 IU/ml
- Activity [10]: Not Active
- Activity [11]: 3 IU/ml
- Activity [12]: 17422 IU/ml
- Activity [4]: 13.4 IU/ml
- Activity [5]: <0.5 IU/ml
- Activity [6]: 3 IU/ml
- Activity [14]: 244 IU/ml
- Activity [15]: Not Active
- Activity [7]: 1920 IU/ml

Structure (SMILES): CCCCNc1nc(N)c2nc(O)n(Cc3ccc(Cl)nc3)c2n1
- Activity [1]: 1.5 IU/ml
- Cmax [8]: 20.1 ng/mL
- Activity [2]: 5.6 IU/ml
- Activity [9]: Not Active
- Activity [3]: 811 IU/ml
- Activity [10]: Not Active
- Activity [11]: 0 IU/ml
- Activity [12]: 3602 IU/ml
- Cmax [13]: 275 ng/mL
- Activity [4]: 6.8 IU/ml
- Activity [5]: <0.5 IU/ml
- Activity [6]: 2.6 IU/ml
- Activity [14]: 19 IU/ml
- Activity [15]: Not Active
- Activity [7]: 1826 IU/ml

Structure (SMILES): CCCCNc1nc(N)c2nc(O)n(Cc3ccc(N(C)C)nc3)c2n1
- Activity [1]: 2.7 IU/ml
- Activity [2]: 4.9 IU/ml
- Activity [3]: <5 IU/ml
- Activity [4]: 9.4 IU/ml
- Activity [5]: <0.5 IU/ml
- Activity [6]: 5.1 IU/ml

- Cmax [8]: 1180 ng/mL
Structure (SMILES): CCOCc1nc2c(N)nc3ccccc3c2n1CC(C)(C)O [RESIQUIMOD]
- Activity [1]: 4 IU/ml
- Activity [2]: 2.8 IU/ml
- Activity [9]: Active
- Activity [3]: 1176 IU/ml
- Activity [10]: Active
- Activity [11]: 7 IU/ml
- Activity [12]: 44037 IU/ml
- Activity [4]: 11 IU/ml
- Activity [5]: <0.5 IU/ml
- Activity [6]: 7 IU/ml
- Activity [14]: 13 IU/ml
- Activity [7]: 1714 IU/ml

Structure (SMILES): CCCCNc1nc(N)c2nc(O)n(Cc3cccc4ccccc34)c2n1
- Activity [1]: 15.4 IU/ml
- Activity [2]: <0.5 IU/ml
- Activity [3]: <5 IU/ml
- Activity [4]: 2.2 IU/ml
- Activity [6]: 34 IU/ml
- Activity [7]: 39 IU/ml

Structure (SMILES): CCCCNc1nc(N)c2nc(O)n(Cc3ccc(C(F)(F)F)cc3)c2n1
- Activity [1]: 15.2 IU/ml
- Activity [2]: <0.5 IU/ml
- Activity [3]: 8 IU/ml
- Activity [4]: 2.9 IU/ml
- Activity [6]: 10.7 IU/ml
- Activity [7]: 276 IU/ml
